MDM2 E3 inh = Mdm2 E3 ligase (human) inhibition. Q00987. cell-based MDM2 ubiquitination luciferase reporter, 2 h; 0 = plate control, 100 = twice control, blank-subtracted. signal enhancement, % at 5 µM. 210,000 tested, 0.11% active. AID 1230;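 active = signal enhancement of 30% or more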;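 note: luminescence tracks abundance of the self-degrading MDM2-luciferase fusion protein; higher signal means inhibition of MDM2 E3 ligase activity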
Target sequence (Q00987 whole entry, looked up, the tested form may be a part): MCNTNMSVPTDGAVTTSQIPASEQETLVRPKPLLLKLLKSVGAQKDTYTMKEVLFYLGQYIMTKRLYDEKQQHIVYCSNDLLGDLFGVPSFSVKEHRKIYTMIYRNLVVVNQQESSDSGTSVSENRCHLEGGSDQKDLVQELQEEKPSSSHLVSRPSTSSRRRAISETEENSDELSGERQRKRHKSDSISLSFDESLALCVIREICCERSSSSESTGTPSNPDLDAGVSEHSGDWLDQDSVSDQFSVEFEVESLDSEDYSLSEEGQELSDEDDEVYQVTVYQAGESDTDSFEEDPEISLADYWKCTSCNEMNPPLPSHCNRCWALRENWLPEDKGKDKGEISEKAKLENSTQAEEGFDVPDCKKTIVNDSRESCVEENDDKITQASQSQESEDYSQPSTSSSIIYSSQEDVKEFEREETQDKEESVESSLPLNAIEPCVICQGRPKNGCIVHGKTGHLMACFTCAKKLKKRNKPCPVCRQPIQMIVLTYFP
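Timing – 2 h compound exposure at 37 °C · Assay system – mammalian cells stably expressing self-ubiquitinating, self-degrading MDM2 E3–luciferase fusion · Amount – 2000 cells seeded into each well · Measure – % luminescence enhancement versus blank-corrected plate control mean · Measured by – SteadyLite luminescence, 15 min reagent step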
AHR activator = human AHR activation; P35869; AHR-responsive luciferase reporter cells, luminescence; activation, % at 5 µM; 320,000 tested, 2.5% active; in the data active = activation above about 47%;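 note: 0% = vehicle wells and 100% = reference agonist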
PERK inh = blocks human PERK kinase | inhibition, % at 5.6 µM | Q9NZJ5 | CHO PERK-DD fusion, SEAP luminescence translation reporter | AID 1416 | 220,000 tested, 0.17% active;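 active = inhibition above the mean inhibition of all tested compounds plus 3 SD, set separately per screening campaign, cut at about 2.9% in these data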;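 note: PERK kinase domain activated by AP20187 dimerizer at 100 nM; 0% = DMSO with dimerizer and 100% = rapamycin at 8.4 µM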
APP 5'UTR act = activates APP 5'UTR luciferase reporter; SH-SY5Y APP 5'UTR luciferase reporter, luminescence; zero percent = DMSO vehicle wells; activation, % at 2 µM; 190,000 tested, 1% active;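 active = activation above a set limit, based on mean plus 3 SD of controls, cut at about 140% in these data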
STAT1 act = increases IFN-gamma driven STAT1 reporter signal; NIH 3T3 STAT1-luciferase reporter, luminescence; 100% = IFN-gamma alone, no compound; activation (% of control), % at 5.5 µM; 200,000 tested, 2.6% active; AID 932;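 active = activation above the screen-wide mean activation plus 3 SD, cut at about 130% in these data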;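 note: raw ratio to IFN-gamma control signal so 100% means no change and 0% no light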
NF-kB expr up = compounds increasing NF-kB expression in human neuronal cells | 190,000 tested, 1.6% active | NF-kB reporter expression; active compounds read high | fold change at 12.5 µM; in the data active = fold change above about 3.3
Starred values were filed as active, the others as inactive; . = no result shown. The list is not random: actives were taken first. Their share in the collection is about 4.5%.

SMILES	MDM2 E3 inh	AHR activator	PERK inh	APP 5'UTR act	STAT1 act	NF-kB expr up
COc1ccc(NC(=O)NNC(=O)c2ccc3ccccc3c2)cc1OC	.	0	.	.	.	.
CC1(O)c2ccccc2C(=O)N1CCc1ccccc1F (stereo unspecified)	-6	76*	0	20	110	1.7
CN(C(=O)COC(=O)C1=COCCO1)c1c(N)n(Cc2ccccc2)c(=O)[nH]c1=O	.	-1	.	.	.	.
O=C(CN1CCN(C(=O)C2CC2)CC1)Nc1cc(C(F)(F)F)cc(C(F)(F)F)c1	.	3	.	.	.	.
COCCn1c(SCC(=O)Nc2ccc(NC(C)=O)cc2)nc2c([nH]c3ccccc32)c1=O	.	74*	.	.	.	.
COc1cc(/C=N/NS(=O)(=O)c2ccc3ccccc3c2)ccc1OCc1ccc(C(=O)O)cc1	-12	-5	-1	.	.	.
O=C(CSc1ccccn1)Nc1ccc2c(c1)C(=O)c1ccccc1C2=O	-3	42	1	83	120	1.1
O=C(O)c1ccc(-c2nc(-c3ccccc3Cl)cs2)cc1	8	7	1	52	134*	1.8
CC(C)Cn1c(S(=O)(=O)O)nc2ccccc21	-22	0	3.5*	.	.	.
Clc1ccc(/C=N/NC2=Nc3cccc4cccc2c34)cc1	-3	27	1	70	135*	1.4
COc1ccc(OC)c(NC(=O)CSc2nc3ccccc3cc2Cc2ccccc2)c1	-23	1	2.9*	4	96	0.95
Oc1c(C=NCc2ccccc2)sc2ccccc12	-7	8	0	11	143*	3.5*
O=C(c1ccco1)N1CCN(S(=O)(=O)c2cccc([N+](=O)[O-])c2)CC1	.	1	0	19	100	.
N#Cc1ccc(/C=C(\C(=O)C(=O)O)c2ccc3ccccc3n2)cc1	.	20	0	.	.	.
COCCn1c(SCC(=O)NCC2CCCO2)nc2c([nH]c3ccccc32)c1=O (stereo unspecified)	.	59*	.	.	.	.
C/C=C(\C)CN1CCCC(N(C)CCc2ccc(OC)c(OC)c2)C1 (stereo unspecified)	.	0	.	.	.	.
COCCn1c(SCC(=O)NC2(C#N)CCCCC2)nc2ccccc2c1=O	.	3	.	.	.	.
Cc1nnc(-c2cnn(C)c2N)n1Cc1cccc(Cl)c1	.	54*	0	9	103	1.3
Cc1ccc(-n2cnc3scc(-c4cccs4)c3c2=O)cc1	3	1	0	13	97	1.5
CCn1ncc(CN2CCCC(CNC(=O)c3ccc(F)cc3)C2)c1C (stereo unspecified)	-6	2	0	-5	100	1.1
Clc1ccc2oc(-c3cccnc3)nc2c1	-14	4	0	45	124	2.1
Cc1cc(-c2ccc(C(C)C)c(S(=O)(=O)N3CCN(c4ccccn4)CC3)c2)on1	.	4	.	.	.	.
O=C(CSc1ccc2nnc(-c3cccnc3)n2n1)Nc1ccccc1C(F)(F)F	.	1	.	.	.	.
Cc1cc2oc(=O)cc(CNc3ccccc3F)c2cc1O	.	21	.	.	.	.
Cc1ccc(-n2nc(C)c3c2OC(N)=C(C#N)C3c2cccs2)cc1 (stereo unspecified)	-8	68*	-1	2	90	0.88
SMILES	MDM2 E3 inh	AHR activator	PERK inh	APP 5'UTR act	STAT1 act	NF-kB expr up
COc1ccc(/C=N/NC(=O)c2nonc2C)cc1	-53	19	1	1	129*	1.6
COC(=O)c1ccc(NS(=O)(=O)NC(=O)c2cn(C)c3ccccc23)cc1	.	2	.	.	.	.
COCCn1c(C)cc(C(=O)CSc2nc(C)nc3sc4c(c23)CCC4)c1C	.	9	0	8	89	.
O=[N+]([O-])c1ccc(Nc2ccc3ccccc3c2)nc1	-20	-2	1	30	133*	1.9
Cc1c(C(=O)NC(Cc2ccccc2)c2nc3ccccc3[nH]2)cccc1[N+](=O)[O-] (stereo unspecified)	-1	11	0	-9	105	0.99
COc1cc2c(cc1OC)C(C(=O)NCC1COc3ccccc3O1)C(c1cccnc1)N(C)C2=O (stereo unspecified)	-28	1	1	14	90	1.2
CSc1nc(C)cc(SCC(=O)N/N=C/c2ccccc2)n1	14	71*	0	10	109	1
CC1(C)Cc2c(cnn2-c2ccc(F)cc2)C(NC(=O)CCC(F)(F)F)C1 (stereo unspecified)	.	-1	.	.	.	.
Cc1ccc2nc(C)c(C(=O)N/N=C/c3ccc(N4CCOCC4)cc3)cc2c1	-9	10	0	-2	92	1.2
O=C(Nc1ccc(Cl)cc1)Nc1ccc2c(c1)OCO2	.	59*	.	.	.	.
COc1cc(C)cc(OC)c1OCC(=O)Nc1cc(C)on1	.	-2	.	.	.	.
CC(=O)/C=C/n1c(=S)oc2ccccc21	51*	1	1	-87	84	0.3
COc1cc(NC(=O)COC(=O)c2cnccn2)c(C)cc1[N+](=O)[O-]	-23	8	2	.	.	.
Cc1ccc(-c2cn3c(n2)SCC3)cc1	-7	-4	1	107	141*	4.1*
CCCCCCCn1c(C)nnc1-c1cnn(C)c1N	-8	70*	0	47	99	1.2
Cc1cccc(CS(=O)(=O)Cc2ccc(C(=O)NC3CCCC3)o2)c1	.	0	.	.	.	.
Cc1cccc(NC(=O)c2cnc3ccccn3c2=O)c1	-64	.	3.1*	113	117	2.2
Cc1cc(C)c(O)c(-c2n[nH]c3c2C(c2cccc(O)c2)N(Cc2ccco2)C3=O)c1 (stereo unspecified)	-4	65*	0	.	.	.
Cc1cc(-c2n[nH]c(=S)n2/N=C/c2ccccc2[N+](=O)[O-])n[nH]1	6	48*	1	10	98	0.99
COCCn1nnnc1C(c1cc2cc(C)ccc2[nH]c1=O)N1CCc2ccccc21 (stereo unspecified)	4	65*	0	.	96	1
Cc1[nH]nc(N)c1N=Nc1ccc(Br)cc1	-39	68*	1	21	108	1.1
CC(=O)N1CCN(C(=O)COC(=O)COc2c(C)cc(C)cc2C)CC1	.	-2	.	.	.	.
CC(c1ccco1)N(C(=O)COc1ccc(Cl)cc1Cl)c1ccccn1 (stereo unspecified)	-64	2	0	197*	122	4*
FC(F)(F)c1ccc(Nc2nnnc3ccccc23)cc1	-9	4	0	29	120	1.6
O=C(Nc1cc(Cl)ccc1Oc1ccccc1)c1ccccc1F	-10	65*	1	6	86	0.89
CCCc1ccc(OCc2nc(-c3ccc(NC(=O)c4ccco4)cc3)no2)cc1	-4	4	1	61	133*	2.3
COc1ccc2oc(C(=O)OCc3nnc(-c4ccccc4)o3)c(C)c2c1	.	-1	.	.	.	.
COc1ccc(OC)c(Cc2nnc(CCC(=O)NCc3ccc(C)s3)o2)c1	21	2	3.3*	-7	104	1.4

Bioassay records as filed in PubChem.
